# Results taken from the RNAGym collection of RNA variant scans (doi:10.1038/s41586-018-0170-7).
# B1: tRNA (parent)
# chain: GUUCCGUUGGCGUAAUGGUAACGCGUCUCCCUCCUAAGGAGAAGACUGCGGGUUCGAGUCCCGUACGGAACG
# Variants of: B1
# Experiment: yeast fitness, log relative to wild type (ln ratio); higher = fitter; tRNA-Arg(CCU), competitive growth, 37 C, 1 M NaCl
# Method in brief: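 Fitness is the natural log of a genotype's generation count divided by that of the wild type. A combinatorial library of tRNA-Arg(CCU) variants sat on a HIS3 centromeric plasmid in BY4742 lacking the chromosomal gene, from two independent transformations. Pools grew 4 generations in SC-HIS at 30 °C, then ~6.5 generations (~26.5 h) in SC-HIS 1M NaCl at 37 °C, with three outputs per input. Generations came from OD-scaled log2 output/input frequency, inverse-variance weighted across replicates, with variants counted by 125 bp paired-end Illumina sequencing.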
row,Variant,yeast fitness (ln)
1,U2G G6A C27U A70U,-0.283
2,U2G G6A C27U A43C C46U C66A C71U,-0.283
3,U2G C66A C71U,-0.108
4,U2G C27U C66U A70U,-0.0967
5,U2G C27U C66U A70G,-0.147
6,U2G G6A C46U C66A A70G,-0.056
7,U2G G6A C46U C66A A70U,-0.059
8,U2G G6A A43C C46U C66A A70U C71U,-0.227
9,U2G C66U A70G C71U,-0.121
10,U2G C66A A69G A70U C71U,-0.291
11,U2G G6A A43C C71U,-0.195
12,U2G G6A C46U A69G C71U,-0.124
13,U2G G6A A69G A70U,-0.265
14,U2G G6A A69G A70G,-0.139
15,U2G C46U C66U A69G,-0.119
16,U2G G6A C27U C46U A69G,-0.149
17,U2G G6A A43C C66A A70G,-0.187
18,U2G G6A A43C C66A A70U,-0.12
19,U2G G6A A43C C46U A69G C71U,-0.206
20,U2G G6A C27U C46U A69G C71U,-0.174
21,U2G G6A C27U A43C C46U A69G A70G,-0.183
22,U2G G6A C27U A43C C46U A69G A70U,-0.159
23,U2G G6A A43C C66U A69G A70U C71U,-0.407
24,U2G C46U C66A,-0.0933

row,Variant,yeast fitness (ln)
1,U2G C46U C66U,-0.0936
2,U2G G6A C27U C46U C66U A69G,-0.215
3,U2G G6A C27U C66A A69G A70G C71U,-0.249
4,U2G G6A A43C C66A A69G A70G C71U,-0.154
5,U2G G6A C46U C66A A70G C71U,-0.148
6,U2G C66A A70G C71U,-0.168
7,U2G G6A C27U C46U A70U C71U,-0.143
8,U2G C46U C66A A69G A70G,-0.0404
9,U2G C46U C66A A69G A70U,-0.0347
10,U2G C46U C66A A69G C71U,-0.191
11,U2G G6A C27U A43C C46U C66A A70G C71U,-0.19
12,U2G C46U C66U A69G C71U,-0.209
13,U2G G6A A43C C46U A70U,-0.261
14,U2G G6A A43C C46U A70G,-0.148
15,U2G C66A A69G C71U,-0.145
16,U2G G6A C46U A70U C71U,-0.449
17,U2G G6A C27U C66A A70G,-0.15
18,U2G G6A C27U C66A A70U,-0.126
19,U2G G6A C27U A43C C66U A69G A70U C71U,-0.434
20,U2G G6A C27U C46U A70G C71U,-0.207
21,U2G G6A C27U A43C C46U C66U,-0.102
22,U2G G6A C27U A43C C46U C66A,-0.189
23,U2G C27U C66U A69G A70G C71U,-0.264
24,U2G G6A C27U C46U C66U A70G C71U,-0.165

row,Variant,yeast fitness (ln)
1,U2G G6A C27U A43C C66U A70G C71U,-0.29
2,U2G C27U C66U C71U,-0.194
3,U2G G6A C46U C66U A69G A70U C71U,-0.385
4,U2G G6A A43C C46U A70U C71U,-0.118
5,U2G C66U A70U C71U,-0.543
6,U2G C27U C46U C66U A69G C71U,-0.312
7,U2G G6A A43C C46U C66U A69G C71U,-0.303
8,U2G G6A C27U C66U A70U,-0.0165
9,U2G G6A C27U C66U A70G,-0.227
10,U2G C46U A69G,-0.208
11,U2G C66U A69G C71U,-0.213
12,U2G G6A C27U A43C A69G A70U C71U,-0.502
13,U2G G6A C46U A69G A70G C71U,-0.154
14,U2G G6A C46U A70G C71U,-0.144
15,U2G C27U C46U C66U A70G C71U,-0.175
16,U2G G6A C27U,-0.0425
17,U2G C27U C66A A69G C71U,-0.197
18,U2G C66A A69G A70G C71U,-0.152
19,U2G G6A C27U C66A A70G C71U,-0.149
20,U2G G6A A43C A70U C71U,-0.169
21,U2G G6A C27U A43C C66A A69G C71U,-0.379
22,U2G G6A C27U A43C C46U C66A A69G A70U,-0.187
23,U2G G6A C27U C46U C66A A70G C71U,-0.221
24,U2G G6A C27U C71U,-0.156

row,Variant,yeast fitness (ln)
1,U2G C46U C66U A69G A70U C71U,-0.349
2,U2G C46U A70U,-0.00122
3,U2G C46U A70G,-0.0123
4,U2G C66U A69G A70U C71U,-0.381
5,U2G G6A C27U A43C C46U A70U C71U,-0.176
6,U2G G6A A43C C46U,-0.0442
7,U2G G6A C27U A43C C66A A69G A70U C71U,-0.548
8,U2G C46U A69G A70G,-0.131
9,U2G C46U A69G A70U,0.00211
10,U2G G6A C27U C66U A70U C71U,-0.364
11,U2G G6A C27U A43C C46U C66U A70U C71U,-0.598
12,U2G G6A C27U A43C C66A,-0.237
13,U2G G6A C27U A43C C66U,-0.113
14,U2G G6A C27U A43C C46U C66U A70G C71U,-0.194
15,U2G C46U A69G A70G C71U,-0.184
16,U2G C27U C66U A69G A70U C71U,-0.433
17,U2G G6A C27U C46U A70G,-0.0986
18,U2G G6A C27U C46U A70U,-0.106
19,U2G G6A C27U A43C C46U C66U A70G,-0.143
20,U2G G6A C27U A43C C46U C66U A70U,-0.0122
21,U2G G6A C27U A43C C66A A70U C71U,-0.473
22,U2G G6A A43C C46U C66A A69G A70U C71U,-0.381
23,U2G G6A C27U A43C C46U C66U A69G,-0.415
24,U2G G6A C27U A43C C46U C66U A69G C71U,-0.377

row,Variant,yeast fitness (ln)
1,U2G G6A C27U A43C C46U A70G,-0.145
2,U2G G6A C27U A43C C46U A70U,-0.119
3,U2G C46U C66U A69G A70G C71U,-0.114
4,U2G G6A C46U C66U C71U,-0.082
5,U2G G6A C27U C66A A69G A70U,-0.287
6,U2G G6A C46U A69G A70U C71U,-0.272
7,U2G C27U C46U C66U A70U,-0.0345
8,U2G C27U C46U C66U A70G,-0.117
9,U2G G6A C27U C46U C66A A69G C71U,-0.325
10,U2G G6A A70U C71U,-0.107
11,U2G G6A C27U C66U A69G A70G C71U,-0.272
12,U2G G6A A43C C66A A69G A70U C71U,-0.329
13,U2G G6A C27U A43C C46U C66A A70G,-0.132
14,U2G G6A C27U A43C C46U C66A A70U,-0.115
15,U2G G6A A43C C46U C66A A70G C71U,-0.139
16,U2G G6A A43C A69G C71U,-0.364
17,U2G G6A A43C C66U,-0.0762
18,U2G G6A C27U A43C C46U A69G A70G C71U,-0.297
19,U2G G6A C46U C66A C71U,-0.134
20,U2G G6A C27U A69G A70U C71U,-0.383
21,U2G G6A C27U A43C A70U C71U,-0.242
22,U2G G6A C46U C66U A69G,-0.163
23,U2G G6A C27U C46U A69G A70U C71U,-0.368
24,U2G G6A A43C C66A C71U,-0.347

row,Variant,yeast fitness (ln)
1,U2G C27U C66A A69G A70U,-0.155
2,U2G C27U C66A A69G A70G,-0.15
3,U2G G6A C27U A43C A69G A70G C71U,-0.176
4,U2G G6A C27U C46U C66U A69G A70U C71U,-0.394
5,U2G G6A A69G C71U,-0.113
6,U2G C46U A69G C71U,-0.0879
7,U2G G6A A43C C46U C66U C71U,-0.212
8,U2G G6A C27U A43C A69G C71U,-0.391
9,U2G G6A A43C C46U C66A A69G C71U,-0.341
10,U2G C27U C46U C66U A69G A70U,-0.392
11,U2G C46U C66A A70G C71U,-0.116
12,U2G G6A A43C C46U C66U A69G A70U C71U,-0.379
13,U2G C46U C66A A69G A70G C71U,-0.139
14,U2G G6A C27U A69G,-0.24
15,U2G G6A C27U A43C C66A A69G A70G C71U,-0.366
16,U2G G6A A43C C46U C66A C71U,-0.153
17,U2G C27U C46U C71U,-0.099
18,U2G C46U C66A C71U,-0.0426
19,U2G C66U A69G A70U,-0.285
20,U2G C66U A69G A70G,-0.151
21,U2G G6A C27U A43C A70G,-0.186
22,U2G G6A C27U A43C A70U,-0.119
23,U2G G6A C46U C66A,-0.093
24,U2G G6A C46U C66U,-0.0595

row,Variant,yeast fitness (ln)
1,U2G C27U C66U A69G C71U,-0.282
2,U2G C46U C66U A70G C71U,-0.115
3,U2G G6A A43C C66U C71U,-0.388
4,U2G G6A A43C A69G A70U C71U,-0.364
5,U2G C46U C66A A70G,-0.0687
6,U2G C46U C66A A70U,-0.0904
7,U2G G6A C46U C66A A69G A70G C71U,-0.193
8,U2G G6A A70U,-0.0249
9,U2G G6A A70G,-0.114
10,U2G G6A A43C C46U C66U A70U,-0.000672
11,U2G G6A A43C C46U C66U A70G,-0.205
12,U2G G6A C27U A43C C66U A69G A70G,-0.3
13,U2G G6A C27U A43C C66U A69G A70U,-0.326
14,U2G G6A C46U C71U,-0.149
15,U2G C46U A70U C71U,-0.0115
16,U2G G6A A43C A70U,-0.14
17,U2G G6A A43C A70G,-0.0939
18,U2G G6A C27U A43C C66U C71U,-0.373
19,U2G C27U C66A A69G A70G C71U,-0.247
20,U2G C46U C71U,-0.0759
21,U2G G6A C27U A43C C46U C66U A69G A70U C71U,-0.433
22,U2G G6A C27U A43C C66U A70U C71U,-0.339
23,U2G G6A A43C C66A A70G C71U,-0.198
